“And” between values parts separate entries of the source, which are not always exact repeats. Equal entries are not always repeated.
Tests used:
Mus musculus [1] = test: Effective dose against maximal electroshock seizure in mice after intraperitoneal administration; type: functional
Summary of the method: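 Mice, ip; compounds suspended in 0.5% (w/v) methylcellulose in water, 0.01 mL/g body weight. Butacaine-containing saline electrolyte was dropped on the eyes, then corneal electrodes delivered 60-cycle AC, 50 mA, 0.2 s. The endpoint was abolition of hindlimb tonic extension.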

[2] = (§1) Neurotoxic toxicity was evaluated by rotarod test after intraperitoneal administration; type: organism-based; conditions: mouse, in vivo, ip
Summary of the method: (§2)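 Mice, ip, in 0.5% methylcellulose suspension. Impairment was defined as failure to stay balanced for 1 min on a 1 in. knurled rod turning at 6 rpm, in each of three successive trials.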

Rattus norvegicus = test: Effective dose against maximal electroshock seizure in rat after oral administration; type: functional
Summary of the method: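 Male Sprague Dawley rats dosed orally with a suspension in 0.5% (w/v) methylcellulose in water. After anaesthetic electrolyte eye drops, corneal 60-cycle AC was applied at 150 mA for 0.2 s. Protection meant abolition of hindlimb tonic extensor.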

[3] = Protective index between TD50/MES ED50 when administered intraperitoneally to mice; type: ADME, organism-based; conditions: mouse, in vivo, ip; read-out: PI
[4] = Protective index between TD50/MES ED50 when administered intraperitoneally to mouse; type: ADME, organism-based; conditions: in vivo, ip, read-out: PI
[5] = Protective index between TD50/MES ED50 when administered orally to rat; type: ADME, organism-based; conditions: in vivo, po, read-out: PI
Summary of the method: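 Rats, oral. PI = TD50 (ataxia, gait and placing-response assessment) / MES ED50 (150 mA, 0.2 s corneal shock), with both taken at the time of peak effect.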

Mus musculus [6] = test: as §1; type: organism-based; conditions: in vivo, ip; summary of the method: as §2
[7] = Neurotoxic toxicity was evaluated by rotarod test after intraperitoneal administration determined from horizontal screen test; type: organism-based; conditions: mouse, in vivo, ip
[8] = Neurotoxic toxicity in mice was evaluated by rotarod test after intraperitoneal administration; type: organism-based; conditions: mouse, in vivo, ip; summary of the method: as §2
[9] = Neurotoxic toxicity against Rat was evaluated by rotarod test afte oral administration; type: organism-based; conditions: in vivo
[10] = Neurotoxic toxicity against Rat was evaluated by rotarod test afte oral administration <250; type: organism-based; conditions: in vivo
[11] = Mus musculus, ip, read-out: ED50

CC(=O)NC(CN1CCOCC1)C(=O)NCc1ccccc1 (centres undefined)
ED50 (Mus musculus [1]): <300 mg/kg and >100 mg/kg | TD50 [2]: > 300 mg/kg

CCCC(CCC)C(=O)O [VALPROIC ACID]
ED50 (Rattus norvegicus): 400 mg/kg | ED50 (Mus musculus [1]; [11]): 290 mg/kg

CC(=O)N[C@@H](C)C(=O)NCc1ccccc1
selectivity ratio [3]: 1.5

O=C1NC(=O)C(c2ccccc2)(c2ccccc2)N1 [PHENYTOIN]
ED50 (Rattus norvegicus): 23 mg/kg | selectivity ratio [4]: 6.6 | selectivity ratio [5]: > 22 | ED50 (Mus musculus [1]; [11]): 6.5 mg/kg

CC(=O)NC(CBr)C(=O)NCc1ccccc1 (centres undefined)
TD50 (Mus musculus [6]): > 100 mg/kg and < 300 mg/kg

CON(C)C(NC(C)=O)C(=O)NCc1ccccc1 (centres undefined)
selectivity ratio [3]: 7.6 | TD50 [7]: 51 mg/kg | ED50 (Mus musculus [1]; [11]): 6.7 mg/kg

CC(=O)N[C@H](CO)C(=O)NCc1ccccc1
selectivity ratio [4]: > 9.4 | ED50 (Mus musculus [1]; [11]): 53 mg/kg | TD50 [8]: > 500 mg/kg

CCNCC(NC(C)=O)C(=O)NCc1ccccc1 (centres undefined)
ED50 (Mus musculus [1]; [11]): > 100 mg/kg | TD50 [2]: 100 mg/kg

COC[C@@H](NC(C)=O)C(=O)NCc1ccccc1 [LACOSAMIDE]
TD50 [9]: > 500 mg/kg

CC(=O)NC(NO)C(=O)NCc1ccccc1 (centres undefined)
ED50 (Mus musculus [1]; [11]): 100 mg/kg

COC[C@H](NC(C)=O)C(=O)NCc1ccccc1
ED50 (Rattus norvegicus): > 30 mg/kg | ED50 (Mus musculus [1]): >100 mg/kg and <300 mg/kg | TD50 [9]: > 30 mg/kg | TD50 [8]: > 300 mg/kg

CC(=O)NC(CO)C(=O)NCc1ccccc1 (centres undefined)
TD50 [7]: < 300 mg/kg | ED50 (Mus musculus [1]): >100 mg/kg and <300 mg/kg

CSCC(NC(C)=O)C(=O)NCc1ccccc1 (centres undefined)
TD50 (Mus musculus [6]): < 300 mg/kg and > 100 mg/kg

CC(=O)NC(CN)C(=O)NCc1ccccc1 (centres undefined)
ED50 (Mus musculus [1]; [11]): > 100 mg/kg | TD50 [2]: > 100 mg/kg

CC(=O)NC(C)C(=O)NCc1ccccc1 (centres undefined)
ED50 (Rattus norvegicus): 48 mg/kg | selectivity ratio [3]: 5.9 | selectivity ratio [5]: > 21

CCOCC(NC(C)=O)C(=O)NCc1ccccc1 (centres undefined)
ED50 (Rattus norvegicus): 19 mg/kg | selectivity ratio [4]: 4.6 | selectivity ratio [5]: > 26 | TD50 [2]: 78 mg/kg

CC(=O)NC(CN(C)C)C(=O)NCc1ccccc1 (centres undefined)
TD50 [2]: > 300 mg/kg

COC[C@@H](NC(C)=O)C(=O)NCc1ccc(F)cc1
ED50 (Rattus norvegicus): 2.6 mg/kg | selectivity ratio [3]: 6.7 | ED50 (Mus musculus [1]; [11]): 4.2 mg/kg | TD50 [9]: < 250 mg/kg | TD50 [10]: > 125 mg/kg

COC[C@@H](NC(C)=O)C(=O)NCc1cccc(F)c1
ED50 (Rattus norvegicus): 6.9 mg/kg | selectivity ratio [3]: 6.7 | selectivity ratio [5]: > 58 | ED50 (Mus musculus [1]; [11]): 6.9 mg/kg | TD50 [9]: > 400 mg/kg | TD50 [2]: 46 mg/kg

CC(=O)NC(CI)C(=O)NCc1ccccc1 (centres undefined)
TD50 [2]: 300 mg/kg

CNCC(NC(C)=O)C(=O)NCc1ccccc1 (centres undefined)
ED50 (Mus musculus [1]): <300 mg/kg and >100 mg/kg | TD50 (Mus musculus [6]): < 300 mg/kg and > 100 mg/kg

CONC(NC(C)=O)C(=O)NCc1ccccc1 (centres undefined)
selectivity ratio [3]: 7.4 | ED50 (Mus musculus [1]; [11]): 6.2 mg/kg

CC(=O)N[C@H](C)C(=O)NCc1ccccc1
ED50 (Rattus norvegicus): 28 mg/kg | selectivity ratio [3]: 3.9 | selectivity ratio [5]: > 36 | ED50 (Mus musculus [1]; [11]): 55 mg/kg

CC(=O)NC(CCl)C(=O)NCc1ccccc1 (centres undefined)
ED50 (Mus musculus [1]; [11]): 100 mg/kg | TD50 (Mus musculus [6]): < 300 mg/kg and > 100 mg/kg

Reference: ChEMBL document CHEMBL1129569, “Synthesis and anticonvulsant activities of N-Benzyl-2-acetamidopropionamide derivatives” (J Med Chem, 1996)
